Laboratory results taken from ChEMBL document CHEMBL1151705, “Novel azalides derived from 16-membered macrolides. Part II: Isolation of the linear 9-formylcarboxylic acid and its sequential macrocyclization with an amino alcohol or an azidoamine” (2008).
In brackets after ≈: the same amount, converted by molar mass.

What was measured:
Format in all cases: functional
Streptococcus pneumoniae [1] = assay: Antimicrobial activity against Streptococcus pneumoniae 8 expressing inducible ermB after 20 hrs by agar dilution method; details: Streptococcus pneumoniae, 20 h; read-out: MIC
Summary of the method: (§1)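 Streptococci, H. influenzae and M. catarrhalis were precultured on blood agar plates. Suspensions of about 10⁶ CFU/ml were inoculated onto sensitivity disk agar supplemented with 5% horse blood and incubated at 37 °C for 20 h. MIC was read as the lowest drug concentration with no visible growth.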

Streptococcus pneumoniae [2] = assay: Antimicrobial activity against Streptococcus pneumoniae 9 expressing mefA after 20 hrs by agar dilution method; details: Streptococcus pneumoniae, 20 h; read-out: MIC; summary of the method: as §1
Streptococcus pneumoniae [3] = assay: Antimicrobial activity against Streptococcus pneumoniae 10 expressing mefA after 20 hrs by agar dilution method; details: Streptococcus pneumoniae, 20 h; read-out: MIC; summary of the method: as §1
Streptococcus pyogenes [4] = assay: Antimicrobial activity against drug-susceptible Streptococcus pyogenes 1 after 20 hrs by agar dilution method; details: Streptococcus pyogenes, 20 h; read-out: MIC; summary of the method: as §1
Streptococcus pyogenes [5] = assay: Antimicrobial activity against Streptococcus pyogenes 2 constitutively expressing ermB after 20 hrs by agar dilution method; summary of the method: as §1
Streptococcus pyogenes [6] = assay: Antimicrobial activity against Streptococcus pyogenes 3 expressing mefA after 20 hrs by agar dilution method; details: Streptococcus pyogenes, 20 h; read-out: MIC; summary of the method: as §1
Moraxella catarrhalis [7] = assay: Antimicrobial activity against drug-susceptible Moraxella catarrhalis 1 after 20 hrs by agar dilution method; details: Moraxella catarrhalis, 20 h; read-out: MIC; summary of the method: as §1
Moraxella catarrhalis [8] = assay: Antimicrobial activity against drug-susceptible Moraxella catarrhalis 2 after 20 hrs by agar dilution method; details: Moraxella catarrhalis, 20 h; read-out: MIC; summary of the method: as §1
Haemophilus influenzae [9] = assay: Antimicrobial activity against drug-susceptible Haemophilus influenzae 1 after 20 hrs by agar dilution method; details: Haemophilus influenzae, 20 h; read-out: MIC; summary of the method: as §1
Haemophilus influenzae [10] = assay: Antimicrobial activity against drug-susceptible Haemophilus influenzae 2 after 20 hrs by agar dilution method; details: Haemophilus influenzae, 20 h; read-out: MIC; summary of the method: as §1
Haemophilus influenzae [11] = assay: Antimicrobial activity against drug-susceptible Haemophilus influenzae 3 after 20 hrs by agar dilution method; details: Haemophilus influenzae, 20 h; read-out: MIC; summary of the method: as §1
Haemophilus influenzae [12] = assay: Antimicrobial activity against drug-susceptible Haemophilus influenzae 4 after 20 hrs by agar dilution method; details: Haemophilus influenzae, 20 h; read-out: MIC; summary of the method: as §1
Staphylococcus aureus [13] = assay: Antimicrobial activity against drug-susceptible Staphylococcus aureus 209P JC-1 after 20 hrs by agar dilution method; details: Staphylococcus aureus, 209P, 20 h; read-out: MIC
Summary of the method: (§2)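 Agar dilution MIC. S. aureus seed culture was grown in sensitivity test broth. Cell suspension (about 10⁶ CFU/ml) was inoculated onto sensitivity disk agar with 5% horse blood and incubated at 37 °C for 20 h. MIC was the lowest drug concentration that prevented visible growth.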

Staphylococcus aureus [14] = assay: Antimicrobial activity against drug-susceptible Staphylococcus aureus 2 after 20 hrs by agar dilution method; details: Staphylococcus aureus, 20 h; read-out: MIC; summary of the method: as §2
Staphylococcus aureus [15] = assay: Antimicrobial activity against drug-susceptible Staphylococcus aureus 3 after 20 hrs by agar dilution method; details: Staphylococcus aureus, 20 h; read-out: MIC; summary of the method: as §2
Staphylococcus aureus [16] = assay: Antimicrobial activity against Staphylococcus aureus 4 constitutively expressing ermA after 20 hrs by agar dilution method; summary of the method: as §2
Staphylococcus aureus [17] = assay: Antimicrobial activity against Staphylococcus aureus 5 expressing inducible ermB after 20 hrs by agar dilution method; details: Staphylococcus aureus, 20 h; read-out: MIC; summary of the method: as §2
Streptococcus pneumoniae [18] = assay: Antimicrobial activity against drug-susceptible Streptococcus pneumoniae DP1 Type1 after 20 hrs by agar dilution method; details: Streptococcus pneumoniae, 20 h; read-out: MIC; summary of the method: as §1
Streptococcus pneumoniae [19] = assay: Antimicrobial activity against drug-susceptible Streptococcus pneumoniae 2 after 20 hrs by agar dilution method; details: Streptococcus pneumoniae, 20 h; read-out: MIC; summary of the method: as §1
Streptococcus pneumoniae [20] = assay: Antimicrobial activity against drug-susceptible Streptococcus pneumoniae 3 after 20 hrs by agar dilution method; details: Streptococcus pneumoniae, 20 h; read-out: MIC; summary of the method: as §1
Streptococcus pneumoniae [21] = assay: Antimicrobial activity against Streptococcus pneumoniae 4 constitutively expressing ermB after 20 hrs by agar dilution method; details: Streptococcus pneumoniae, 20 h; read-out: MIC; summary of the method: as §1
Streptococcus pneumoniae [22] = assay: Antimicrobial activity against Streptococcus pneumoniae 5 constitutively expressing ermB/mefA after 20 hrs by agar dilution method; details: Streptococcus pneumoniae, 20 h; read-out: MIC; summary of the method: as §1
Streptococcus pneumoniae [23] = assay: Antimicrobial activity against Streptococcus pneumoniae 6 constitutively expressing ermB after 20 hrs by agar dilution method; details: Streptococcus pneumoniae, 20 h; read-out: MIC; summary of the method: as §1
Streptococcus pneumoniae [24] = assay: Antimicrobial activity against Streptococcus pneumoniae 7 expressing inducible ermB after 20 hrs by agar dilution method; details: Streptococcus pneumoniae, 20 h; read-out: MIC; summary of the method: as §1
Staphylococcus aureus [25] = assay: Antimicrobial activity against Staphylococcus aureus 6 expressing inducible ermB after 20 hrs by agar dilution method; summary of the method: as §2

Row | SMILES | MIC (Streptococcus pneumoniae [1]) [µg/mL] | MIC (Streptococcus pneumoniae [2]) [µg/mL] | MIC (Streptococcus pneumoniae [3]) [µg/mL] | MIC (Streptococcus pyogenes [4]) [µg/mL] | MIC (Streptococcus pyogenes [5]) [µg/mL] | MIC (Streptococcus pyogenes [6]) [µg/mL] | MIC (Moraxella catarrhalis [7]) [µg/mL] | MIC (Moraxella catarrhalis [8]) [µg/mL] | MIC (Haemophilus influenzae [9]) [µg/mL] | MIC (Haemophilus influenzae [10]) [µg/mL] | MIC (Haemophilus influenzae [11]) [µg/mL] | MIC (Haemophilus influenzae [12]) [µg/mL] | MIC (Staphylococcus aureus [13]) [µg/mL] | MIC (Staphylococcus aureus [14]) [µg/mL] | MIC (Staphylococcus aureus [15]) [µg/mL] | MIC (Staphylococcus aureus [16]) [µg/mL] | MIC (Staphylococcus aureus [17]) [µg/mL] | MIC (Streptococcus pneumoniae [18]) [µg/mL] | MIC (Streptococcus pneumoniae [19]) [µg/mL] | MIC (Streptococcus pneumoniae [20]) [µg/mL] | other results
1 | CCOC(=O)[C@H]1[C@H](C)O[C@@H](O[C@H]2[C@H](N(C)C)[C@@H](O)[C@H](O[C@H]3[C@@H](CC=O)C[C@@H](C)[C@@H](O)CN(C)CCC[C@H](CCCc4ccnc5ccccc45)OC(=O)C[C@@H](OC(=O)CC)[C@@H]3OC)O[C@@H]2C)C[C@@]1(C)O | 8 (≈ 8.1 µM) | 0.06 (≈ 0.0607 µM) | 0.06 (≈ 0.0607 µM) | 0.06 (≈ 0.0607 µM) | > 128 | 0.5 (≈ 0.506 µM) | 2 (≈ 2.02 µM) | 2 (≈ 2.02 µM) | 32 (≈ 32.4 µM) | 4 (≈ 4.05 µM) | 16 (≈ 16.2 µM) | 16 (≈ 16.2 µM) | 0.5 (≈ 0.506 µM) | 1 (≈ 1.01 µM) | 0.25 (≈ 0.253 µM) | > 128 | 0.5 (≈ 0.506 µM) | 0.03 (≈ 0.0304 µM) | 0.06 (≈ 0.0607 µM) | 0.06 (≈ 0.0607 µM) | MIC (Streptococcus pneumoniae [21]): > 128 µg/mL; MIC (Streptococcus pneumoniae [22]): > 128 µg/mL; MIC (Streptococcus pneumoniae [23]): > 128 µg/mL; MIC (Streptococcus pneumoniae [24]): 8 µg/mL (≈ 8.1 µM); MIC (Staphylococcus aureus [25]): 0.5 µg/mL (≈ 0.506 µM)
2 | CCOC(=O)[C@H]1[C@H](C)O[C@@H](O[C@H]2[C@H](N(C)C)[C@@H](O)[C@H](O[C@H]3[C@@H](CC=O)C[C@@H](C)[C@@H](O)CN(C)CCC[C@@H](C/C=C/c4ccnc5ccccc45)OC(=O)C[C@@H](OC(=O)CC)[C@@H]3OC)O[C@@H]2C)C[C@@]1(C)O | 32 (≈ 32.4 µM) | 0.13 (≈ 0.132 µM) | 0.13 (≈ 0.132 µM) | 0.25 (≈ 0.253 µM) | > 128 | 0.5 (≈ 0.507 µM) | 2 (≈ 2.03 µM) | 4 (≈ 4.06 µM) | 64 (≈ 64.9 µM) | 8 (≈ 8.11 µM) | 16 (≈ 16.2 µM) | 16 (≈ 16.2 µM) | 0.5 (≈ 0.507 µM) | 1 (≈ 1.01 µM) | 0.25 (≈ 0.253 µM) | > 128 | 0.25 (≈ 0.253 µM) | 0.13 (≈ 0.132 µM) | 0.13 (≈ 0.132 µM) | 0.06 (≈ 0.0608 µM) | MIC (Streptococcus pneumoniae [21]): > 128 µg/mL; MIC (Streptococcus pneumoniae [22]): > 128 µg/mL; MIC (Streptococcus pneumoniae [23]): > 128 µg/mL; MIC (Streptococcus pneumoniae [24]): 32 µg/mL (≈ 32.4 µM); MIC (Staphylococcus aureus [25]): 0.5 µg/mL (≈ 0.507 µM)
3 | CCOC(=O)[C@H]1[C@H](C)O[C@@H](O[C@H]2[C@H](N(C)C)[C@@H](O)[C@H](O[C@H]3[C@@H](CC=O)C[C@@H](C)[C@@H](O)CN(C)CCC[C@H](C/C=C/c4ccccc4)OC(=O)C[C@@H](OC(=O)CC)[C@@H]3OC)O[C@@H]2C)C[C@@]1(C)O | 4 (≈ 4.28 µM) | 0.06 (≈ 0.0642 µM) | 0.06 (≈ 0.0642 µM) | 0.13 (≈ 0.139 µM) | > 128 | 0.5 (≈ 0.535 µM) | 1 (≈ 1.07 µM) | 1 (≈ 1.07 µM) | 64 (≈ 68.4 µM) | 8 (≈ 8.55 µM) | 16 (≈ 17.1 µM) | 8 (≈ 8.55 µM) | 0.5 (≈ 0.535 µM) | 1 (≈ 1.07 µM) | 0.25 (≈ 0.267 µM) | > 128 | 0.25 (≈ 0.267 µM) | 0.03 (≈ 0.0321 µM) | 0.06 (≈ 0.0642 µM) | 0.06 (≈ 0.0642 µM) | MIC (Streptococcus pneumoniae [21]): 128 µg/mL (≈ 137 µM); MIC (Streptococcus pneumoniae [22]): > 128 µg/mL; MIC (Streptococcus pneumoniae [23]): > 128 µg/mL; MIC (Streptococcus pneumoniae [24]): 2 µg/mL (≈ 2.14 µM); MIC (Staphylococcus aureus [25]): 0.5 µg/mL (≈ 0.535 µM)
4 | CCOC(=O)[C@H]1[C@H](C)O[C@@H](O[C@H]2[C@H](N(C)C)[C@@H](O)[C@H](O[C@H]3[C@@H](CC=O)C[C@@H](C)[C@@H](O)CN(C)CCC[C@@H](CCCc4ccnc5ccccc45)OC(=O)C[C@@H](OC(=O)CC)[C@@H]3OC)O[C@@H]2C)C[C@@]1(C)O | 32 (≈ 32.4 µM) | 0.06 (≈ 0.0607 µM) | 0.06 (≈ 0.0607 µM) | 0.13 (≈ 0.132 µM) | > 128 | 0.5 (≈ 0.506 µM) | 2 (≈ 2.02 µM) | 2 (≈ 2.02 µM) | 64 (≈ 64.8 µM) | 4 (≈ 4.05 µM) | 8 (≈ 8.1 µM) | 8 (≈ 8.1 µM) | 0.25 (≈ 0.253 µM) | 0.5 (≈ 0.506 µM) | 0.25 (≈ 0.253 µM) | > 128 | 0.25 (≈ 0.253 µM) | 0.03 (≈ 0.0304 µM) | 0.06 (≈ 0.0607 µM) | 0.06 (≈ 0.0607 µM) | MIC (Streptococcus pneumoniae [21]): > 128 µg/mL; MIC (Streptococcus pneumoniae [22]): > 128 µg/mL; MIC (Streptococcus pneumoniae [23]): > 128 µg/mL; MIC (Streptococcus pneumoniae [24]): 32 µg/mL (≈ 32.4 µM); MIC (Staphylococcus aureus [25]): 0.5 µg/mL (≈ 0.506 µM)
5 | CCOC(=O)[C@H]1[C@H](C)O[C@@H](O[C@H]2[C@H](N(C)C)[C@@H](O)[C@H](O[C@H]3[C@@H](CC=O)C[C@@H](C)[C@@H](O)CN(C)CCC[C@H](C/C=C/c4ccnc5ccccc45)OC(=O)C[C@@H](OC(=O)CC)[C@@H]3OC)O[C@@H]2C)C[C@@]1(C)O | 4 (≈ 4.06 µM) | 0.06 (≈ 0.0608 µM) | 0.06 (≈ 0.0608 µM) | 0.13 (≈ 0.132 µM) | > 128 | 0.5 (≈ 0.507 µM) | 1 (≈ 1.01 µM) | 1 (≈ 1.01 µM) | 32 (≈ 32.4 µM) | 2 (≈ 2.03 µM) | 8 (≈ 8.11 µM) | 8 (≈ 8.11 µM) | 0.25 (≈ 0.253 µM) | 1 (≈ 1.01 µM) | 0.25 (≈ 0.253 µM) | > 128 | 0.25 (≈ 0.253 µM) | 0.03 (≈ 0.0304 µM) | 0.06 (≈ 0.0608 µM) | 0.015 (≈ 0.0152 µM) | MIC (Streptococcus pneumoniae [21]): > 128 µg/mL; MIC (Streptococcus pneumoniae [22]): > 128 µg/mL; MIC (Streptococcus pneumoniae [23]): > 128 µg/mL; MIC (Streptococcus pneumoniae [24]): 8 µg/mL (≈ 8.11 µM); MIC (Staphylococcus aureus [25]): 0.5 µg/mL (≈ 0.507 µM)
